Assay results published in publication PMC9237996 (Toxicological Sciences, 2022).
Read-outs that look alike come from different tables or passages of the source.

Key:
[1] = target: bile salt export pump (BSEP) (Homo sapiens, UniProt O95342); experiment: BSEP membrane vesicle taurocholate transport inhibition; type: biochemical
How it was run: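 ATP-dependent taurocholate uptake into membrane vesicles carrying human BSEP. Transport inhibition was measured across several taurocholate concentrations crossed with several test-compound concentrations. Data were fit with Michaelis-Menten kinetics to give the Ki and the inhibition type. These values were then used as inputs to DILIsym v6A.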

HepG2 cells [2] = experiment: Seahorse oxygen consumption rate; type: cell-based; conditions: DILIsym input parameter
How it was run: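 Oxygen consumption rate was measured in HepG2 cells after 24 h incubation with the test compound. It was related to intracellular compound concentration, measured by LC/MS/MS on a parallel culture with lysate values corrected for lysate and cell volume. Three independent studies were run on HepG2 cells, each in triplicate. The data were translated into DILIsym v6A mitochondrial-dysfunction parameters (ETC inhibition, uncoupling).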

HepG2 cells [3] = experiment: ROS formation by dihydroethidium; type: cell-based; conditions: for RNS/ROS production rate constant 1: DILIsym input parameter, oxidative stress
How it was run: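 HepG2 cells were exposed to a range of test-compound concentrations for 6 or 24 h, and ROS formation was read by dihydroethidium fluorescence. Three independent studies were run, each in triplicate. Intracellular compound level came from LC/MS/MS of cell lysate from a parallel culture, corrected for lysate and cell volume. DILIsym oxidative-stress parameters were fit by simulating the data under a steady-state in vitro dosing scheme.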

[4] = 12 weeks, clinical data, cited from earlier work

Chain of bile salt export pump (BSEP) (O95342 whole entry): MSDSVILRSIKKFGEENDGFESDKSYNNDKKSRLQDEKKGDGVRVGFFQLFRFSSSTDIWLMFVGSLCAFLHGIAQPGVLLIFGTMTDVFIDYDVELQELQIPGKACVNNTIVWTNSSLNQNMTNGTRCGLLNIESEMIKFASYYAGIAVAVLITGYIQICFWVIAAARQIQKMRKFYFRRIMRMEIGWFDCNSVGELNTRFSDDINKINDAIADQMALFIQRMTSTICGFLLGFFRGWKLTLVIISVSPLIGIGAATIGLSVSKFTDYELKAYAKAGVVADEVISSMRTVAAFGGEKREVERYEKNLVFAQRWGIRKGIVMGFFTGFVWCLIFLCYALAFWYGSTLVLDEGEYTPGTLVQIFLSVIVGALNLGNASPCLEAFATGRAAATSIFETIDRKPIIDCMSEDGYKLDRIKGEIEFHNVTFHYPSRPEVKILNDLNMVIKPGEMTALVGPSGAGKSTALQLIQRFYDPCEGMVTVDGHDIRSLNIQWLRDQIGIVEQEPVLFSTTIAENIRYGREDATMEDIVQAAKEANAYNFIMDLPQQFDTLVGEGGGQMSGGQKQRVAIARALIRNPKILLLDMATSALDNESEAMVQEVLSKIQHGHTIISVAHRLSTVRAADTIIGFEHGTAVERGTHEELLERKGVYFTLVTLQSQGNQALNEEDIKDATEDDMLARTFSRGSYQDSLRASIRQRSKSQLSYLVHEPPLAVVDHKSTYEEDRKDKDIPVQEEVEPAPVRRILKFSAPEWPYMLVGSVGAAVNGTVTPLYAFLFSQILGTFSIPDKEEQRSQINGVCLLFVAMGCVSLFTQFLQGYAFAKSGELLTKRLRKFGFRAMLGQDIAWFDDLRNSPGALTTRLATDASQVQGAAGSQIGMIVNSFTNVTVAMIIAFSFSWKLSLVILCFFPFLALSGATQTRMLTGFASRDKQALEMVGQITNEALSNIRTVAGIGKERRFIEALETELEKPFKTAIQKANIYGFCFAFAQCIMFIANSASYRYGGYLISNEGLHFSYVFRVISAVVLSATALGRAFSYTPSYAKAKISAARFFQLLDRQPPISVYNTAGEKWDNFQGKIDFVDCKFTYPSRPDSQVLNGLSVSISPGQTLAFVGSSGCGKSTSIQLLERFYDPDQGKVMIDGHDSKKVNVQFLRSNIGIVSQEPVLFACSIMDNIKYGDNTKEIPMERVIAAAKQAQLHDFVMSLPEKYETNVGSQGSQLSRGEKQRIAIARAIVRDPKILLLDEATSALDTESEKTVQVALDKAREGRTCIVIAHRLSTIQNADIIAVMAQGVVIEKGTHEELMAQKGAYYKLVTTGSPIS

| SMILES | BSEP inhibition alpha value [1] | Ki [1] | mode of inhibition for BSEP [1] | Coefficient for ETC Inhibition 3 (HepG2 cells [2]; mitochondrial dysfunction) | Coefficient for ETC inhibition 1 (HepG2 cells [2]; mitochondrial dysfunction) | Max inhibitory effect for ETC inhibition 3 (HepG2 cells [2]; mitochondrial dysfunction) | RNS/ROS production rate constant 1 (HepG2 cells [3]) | Uncoupler 1 effect Hill (HepG2 cells [2]; mitochondrial dysfunction) | Uncoupler 1 effect Km (HepG2 cells [2]; mitochondrial dysfunction) | Uncoupler 1 effect Vmax (HepG2 cells [2]; mitochondrial dysfunction) | further results |
| --- | --- | --- | --- | --- | --- | --- | --- | --- | --- | --- | --- |
| Cc1cc(C[C@@H](NC(=O)N2CCC(c3cc4ccccc4[nH]c3=O)CC2)C(=O)N2CCN(C3CCN(C)CC3)CC2)cc2cn[nH]c12 [Zavegepant, zavegepant] | 1.368 Dimensionless | > 340 µM | mixed | 2 µM | 1600 µM | 1.5 Dimensionless | No ROS production |  |  |  | Oxidative stress / increase in ROS in vitro (HepG2 cells [3]; qualitative, DHE staining, HepG2, 24-h incubation): did not cause an increase in ROS |
| N[C@@H]1c2cccnc2[C@H](OC(=O)N2CCC(n3c(=O)[nH]c4ncccc43)CC2)CC[C@H]1c1cccc(F)c1F [Rimegepant, rimegepant] | Competitive | 27.2 µM | competitive | 1.89 µM | 3470 µM | 0.45 Dimensionless | 0.0972 M⁻¹ s⁻¹ | No effect | No effect | No effect |  |
| O=C(N[C@@H]1CC[C@@H](c2cccc(F)c2F)CN(CC(F)(F)F)C1=O)N1CCC(n2c(=O)[nH]c3ncccc32)CC1 [Telcagepant, telcagepant] |  | 19 µM | mixed |  |  |  |  |  |  |  | BSEP inhibition alpha value ([1]; Telcagepant—High parameter set): 4.32 Dimensionless; BSEP inhibition alpha value ([1]; Telcagepant—Low parameter set): 4.32 Dimensionless; Uncoupler 1 effect Hill (HepG2 cells [2]; Telcagepant—High parameter set): No effect; Uncoupler 1 effect Km (HepG2 cells [2]; Telcagepant—High parameter set): No effect; Uncoupler 1 effect Vmax (HepG2 cells [2]; Telcagepant—High parameter set): No effect; Uncoupler 1 effect Hill (HepG2 cells [2]; Telcagepant—Low parameter set): No effect; Uncoupler 1 effect Km (HepG2 cells [2]; Telcagepant—Low parameter set): No effect; Uncoupler 1 effect Vmax (HepG2 cells [2]; Telcagepant—Low parameter set): No effect; RNS/ROS production rate constant 1 (HepG2 cells [3]; Telcagepant—High parameter set): 0.0972 M⁻¹ s⁻¹; RNS/ROS production rate constant 1 (HepG2 cells [3]; Telcagepant—Low parameter set): 0.0972 M⁻¹ s⁻¹; Observed ALT > 3X ULN in Clinic ([4]; 140 mg BID): 1.9% (5/263); Observed ALT > 3X ULN in Clinic ([4]; 280 mg BID): 3.2% (8/265) |
| C[C@@H]1[C@H](c2ccccc2)C[C@H](NC(=O)c2cnc3c(c2)C[C@@]2(C3)C(=O)Nc3ncccc32)C(=O)N1CC(F)(F)F [Ubrogepant, ubrogepant] | No inhibition |  | mixed |  |  | 0.4 Dimensionless | 0.0458 M⁻¹ s⁻¹ | 4.3 Dimensionless |  | 22.5 Dimensionless |  |
| C[C@@H]1[C@H](c2c(F)ccc(F)c2F)C[C@H](NC(=O)c2cnc3c(c2)C[C@@]2(C3)C(=O)Nc3ncccc32)C(=O)N1CC(F)(F)F [Atogepant, atogepant] | 0.64 Dimensionless | 144 µM |  | 0.1 µM | 38 170 µM | 0.2 Dimensionless | 0.0947 M⁻¹ s⁻¹ | No effect | No effect | No effect |  |
